From ChEMBL document CHEMBL1914430, “Synthesis of some new 1,3,5-trisubstituted pyrazolines bearing benzene sulfonamide as anticancer and anti-inflammatory agents” (Bioorg Med Chem Lett, 2011)
Activity calls are given as the source filed them. No cut-off for these calls is given here.

What was measured:
Rattus norvegicus [1] = assay: Antiinflammatory activity in Wistar rat assessed as inhibition of carrageenan-induced hind paw edema at 20 mg/kg, po administered 30 mins before carrageenan challenge measured after 3 hrs by plethysmometer; assay type: functional
How it was run: (§1)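 Wistar rats of either sex, 150–175 g, fasted 16 h, n = 6 per group. Compound given orally at 20 mg/kg as a suspension in 1% CMC in water (10 mL/kg); controls got vehicle only. After 30 min, 0.1 mL of 1% carrageenan in saline was injected subplantar into the left hind paw. Paw volume was measured by plethysmometer at 0, 3 and 5 h. Inhibition = (1 − Vt/Vc) × 100, reported as mean ± SEM.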

Rattus norvegicus [2] = assay: Antiinflammatory activity in Wistar rat assessed as inhibition of carrageenan-induced hind paw edema at 20 mg/kg, po administered 30 mins before carrageenan challenge measured after 5 hrs by plethysmometer; assay type: functional; how it was run: as §1
Rattus norvegicus [3] = assay: Toxicity in Wistar rat assessed as appearance of ulcerogenic bleeding in stomach at 60 mg/kg, po; assay type: organism-based; parameters: dose 60 mg/kg, route oral; settings: in vivo
How it was run: (§2)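 Wistar rats, 160–220 g, fasted 24 h, six per group. Compound given orally at 60 mg/kg as a suspension in 1% w/v CMC (10 mL/kg); controls got vehicle only. Animals were killed under ether anaesthesia 6 h after treatment, and stomachs were opened along the greater curvature and examined for lesions and bleeding.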

[4] = target: Prostaglandin G/H synthase 1 (Bos taurus) (UniProt O62664); assay: Inhibition of bovine COX1 assessed as PGE2 production preincubated for 10 mins by ELISA
How it was run: (§3)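 In vitro inhibition of bovine COX-1 and COX-2 measured with a COX inhibitor screening kit, following the Gierse et al. method.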

Rattus norvegicus [5] = assay: Toxicity in Wistar rat assessed as appearance of ulcerogenic lesions in stomach at 60 mg/kg, po; assay type: organism-based; parameters: dose 60 mg/kg, route oral; settings: in vivo; how it was run: as §2
[6] = target: Prostaglandin G/H synthase 2 (Bos taurus) (UniProt O62698); assay: Inhibition of bovine COX2 assessed as PGE2 production preincubated for 10 mins by ELISA; how it was run: as §3
Sequence of Prostaglandin G/H synthase 2 (Bos taurus) (O62698 whole entry): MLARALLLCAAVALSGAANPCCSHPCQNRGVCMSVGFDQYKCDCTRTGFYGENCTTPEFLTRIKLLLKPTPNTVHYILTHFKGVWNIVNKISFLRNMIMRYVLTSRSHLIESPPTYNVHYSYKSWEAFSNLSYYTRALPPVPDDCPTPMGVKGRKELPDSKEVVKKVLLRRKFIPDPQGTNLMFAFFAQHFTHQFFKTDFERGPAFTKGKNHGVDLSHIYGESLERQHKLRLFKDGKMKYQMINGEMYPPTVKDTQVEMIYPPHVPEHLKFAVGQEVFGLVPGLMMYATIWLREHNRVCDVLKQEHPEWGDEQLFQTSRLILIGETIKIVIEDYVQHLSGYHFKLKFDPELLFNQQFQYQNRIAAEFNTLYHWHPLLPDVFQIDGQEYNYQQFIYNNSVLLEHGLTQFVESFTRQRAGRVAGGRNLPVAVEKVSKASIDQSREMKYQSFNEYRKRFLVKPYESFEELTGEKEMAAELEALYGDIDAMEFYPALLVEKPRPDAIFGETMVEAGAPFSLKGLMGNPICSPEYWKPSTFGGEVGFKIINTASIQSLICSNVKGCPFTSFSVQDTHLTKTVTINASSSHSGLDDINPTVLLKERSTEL

Sequence of Prostaglandin G/H synthase 1 (Bos taurus) (O62664 whole entry): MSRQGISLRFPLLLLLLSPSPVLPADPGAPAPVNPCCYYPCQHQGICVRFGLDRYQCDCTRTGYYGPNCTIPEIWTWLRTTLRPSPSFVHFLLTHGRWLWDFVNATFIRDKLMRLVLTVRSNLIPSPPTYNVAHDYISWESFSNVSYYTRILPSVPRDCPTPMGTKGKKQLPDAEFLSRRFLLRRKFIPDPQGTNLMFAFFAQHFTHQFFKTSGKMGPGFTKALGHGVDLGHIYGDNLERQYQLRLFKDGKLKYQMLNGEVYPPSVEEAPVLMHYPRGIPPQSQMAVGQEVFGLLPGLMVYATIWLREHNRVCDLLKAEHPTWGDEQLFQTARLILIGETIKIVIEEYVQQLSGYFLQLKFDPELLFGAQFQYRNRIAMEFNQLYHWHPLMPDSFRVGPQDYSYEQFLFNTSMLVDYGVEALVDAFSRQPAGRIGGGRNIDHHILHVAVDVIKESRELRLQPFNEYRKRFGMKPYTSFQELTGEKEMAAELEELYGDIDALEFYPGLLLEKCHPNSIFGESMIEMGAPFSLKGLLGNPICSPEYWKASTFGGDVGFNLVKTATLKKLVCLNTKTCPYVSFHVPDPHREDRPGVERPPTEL

inhibition [4]	inhibition [6]	SMILES	inhibition in vivo at 20 mg/kg (Rattus norvegicus [1]) [%]	inhibition in vivo at 20 mg/kg (Rattus norvegicus [2]) [%]	Activity (Rattus norvegicus [3])	Activity (Rattus norvegicus [5])
–	–	COc1cc(C)c(Cl)cc1C1=NN(c2ccc(S(N)(=O)=O)cc2)C(c2ccccc2)C1 (stereo not drawn)	55.3	59.5	–	–
inactive	Active	COc1cc(C)c(Cl)cc1C1=NN(c2ccc(S(N)(=O)=O)cc2)C(c2ccc(N(C)C)cc2)C1 (stereo not drawn)	78.9	95.2	Non-toxic	Non-toxic
